This is an account of results in ChEMBL document CHEMBL4765453, “Phenanthrolinic analogs of quinolones show antibacterial activity against M. tuberculosis” (Eur J Med Chem, 2020).

Structures are written as SMILES. ≈ marks a conversion by molar mass, not a printed value. Calls of active or inactive are those of the source. The calls are words filed in the database; no cut-off is given here.

Data set [1] relates to Mycolicibacterium smegmatis. The experiment in a line: Antibacterial activity against Mycobacterium smegmatis measured after 7 days by resazurin microtiter assay. It is filed as functional. Particulars: 168 h, time 7 day. A digest of the protocol:
(§1)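 Resazurin microtiter assay with two-fold drug dilutions in complete 7H9 broth. Exponential-phase cells are diluted to a final OD600 of 0.005 in 7H9 without Tween. Incubation is 7 days at 37°C, then 0.01% resazurin is added and plates are held 24 h more. MIC is the lowest concentration preventing the blue-to-pink change. Each MIC is determined three times in duplicate experiments.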
For orientation: The colour change of resazurin is a common sign of viable cells or microbes.

The test system of data set [2] is Mycobacterium tuberculosis. The experiment in a line: Antitubercular activity against Mycobacterium tuberculosis XDR measured after 7 days by resazurin microtiter assay. The data set is classed as functional. Conditions: 168 h, time 7 day. The procedure, abridged:
as §1

In data set [3] the test system is Klebsiella aerogenes. The data set can be described thus: Antibacterial activity against Enterobacter aerogenes measured after 7 days by resazurin microtiter assay. It is filed as functional. Conditions: 168 h, time 7 day.
Data set [4] concerns Escherichia coli ATCC 25922. The experiment in a line: Inhibition of DNA gyrase in Escherichia coli ATCC 25922 assessed as elongation of bacterial cells at 2 ug/ml measured after 1.5 hrs by DAPI/FM 4-64 staining based confocal fluorescence microscopic analysis. Conditions: dose 2.0 µg/ml. The procedure, abridged: (§2)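 E. coli ATCC 25922 is grown in LB, and exponential cultures are treated 1.5 h at 37°C. Cells are washed in PBS, fixed 10 min in 4% PFA, and stained 20 min at room temperature with 2 µg/mL DAPI plus 1 µg/mL FM 4-64. Imaging is by confocal microscopy with a 60x oil objective.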

For data set [5], the system named is Enterobacter cloacae. The experiment in a line: Antibacterial activity against Enterobacter cloacae measured after 7 days by resazurin microtiter assay. Conditions: 168 h, time 7 day. The data set is classed as functional.
Data set [6] concerns Mycolicibacterium aurum. The experiment in a line: Antibacterial activity against Mycobacterium aurum measured after 7 days by resazurin microtiter assay. The data set is classed as functional. Particulars: 168 h, time 7 day. A digest of the protocol: as §1
The subject of data set [7] is Pseudomonas aeruginosa. The data set can be described thus: Antibacterial activity against Pseudomonas aeruginosa measured after 7 days by resazurin microtiter assay. It is filed as functional. Particulars: 168 h, time 7 day.
Data set [8] concerns Staphylococcus aureus. The experiment in a line: Antibacterial activity against Staphylococcus aureus measured after 7 days by resazurin microtiter assay. It is filed as functional. Conditions: 168 h, time 7 day.
For data set [9], the system named is Mycobacterium tuberculosis. The data set can be described thus: Antitubercular activity against Mycobacterium tuberculosis H37Rv measured after 7 days by resazurin microtiter assay. It is filed as functional. Conditions: 168 h, time 7 day. The procedure, abridged:
as §1

Data set [10] deals with Mycobacterium marinum. The experiment in a line: Antibacterial activity against Mycobacterium marinum measured after 7 days by resazurin microtiter assay. Conditions: 168 h, time 7 day. The data set is classed as functional. A digest of the protocol: as §1
For data set [11], the system named is Mycolicibacterium smegmatis. The data set can be described thus: Inhibition of DNA gyrase in Mycobacterium smegmatis assessed as elongation of bacterial cells at 2 ug/ml measured after 6 hrs by DAPI/FM 4-64 staining based confocal fluorescence microscopic analysis. Particulars: dose 2.0 µg/ml. The procedure, abridged: (§3)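 M. smegmatis is grown in 7H9, and exponential cultures are treated 6 h at 37°C. Cells are fixed 10 min in 4% PFA in PBS and stained 20 min at room temperature with 2 µg/mL DAPI and 1 µg/mL FM 4-64. Imaging is by confocal microscopy with a 60x oil objective.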

For data set [12], the system named is Acinetobacter baumannii. The data set can be described thus: Antibacterial activity against Acinetobacter baumannii measured after 7 days by resazurin microtiter assay. Conditions: 168 h, time 7 day. The data set is classed as functional.
Data set [13] has as its system Mycolicibacterium smegmatis. The data set can be described thus: Inhibition of DNA gyrase in Mycobacterium smegmatis assessed as segmentation of bacterial cells at 2 ug/ml measured after 6 hrs by DAPI/FM 4-64 staining based confocal fluorescence microscopic analysis. Conditions: dose 2.0 µg/ml. The procedure, abridged:
as §3

Data set [14] deals with Escherichia coli ATCC 25922. The data set can be described thus: Inhibition of DNA gyrase in Escherichia coli ATCC 25922 assessed as change in DNA morphology at 2.5 ug/ml measured after 1.5 hrs by DAPI/FM 4-64 staining based confocal fluorescence microscopic analysis. Particulars: dose 2.5 µg/ml. The procedure, abridged: as §2
Data set [15] deals with Escherichia coli ATCC 25922. The data set can be described thus: Inhibition of DNA gyrase in Escherichia coli ATCC 25922 assessed as elongation of bacterial cells at 2.5 ug/ml measured after 1.5 hrs by DAPI/FM 4-64 staining based confocal fluorescence microscopic analysis. Particulars: dose 2.5 µg/ml. A digest of the protocol:
as §2

Data set [16] concerns Mycolicibacterium smegmatis. The experiment in a line: Inhibition of DNA gyrase in Mycobacterium smegmatis assessed as segmentation of bacterial cells at 2.5 ug/ml measured after 6 hrs by DAPI/FM 4-64 staining based confocal fluorescence microscopic analysis. Conditions: dose 2.5 µg/ml. The procedure, abridged: as §3
Data set [17] relates to Mycobacterium tuberculosis. The data set can be described thus: Antitubercular activity against Mycobacterium tuberculosis H37Rv infected in human macrophages assessed as intracellular bacterial load at 2 times MIC measured after 6 days (reference value: 5.57 to 6.43 logCFU/ml). It is filed as functional, Macrophage. Particulars: time 6 day.
Data set [18] has as its system Mycobacterium tuberculosis. The experiment in a line: Antitubercular activity against Mycobacterium tuberculosis H37Rv infected in human macrophages assessed as intracellular bacterial load at 0.5 MIC measured after 6 days (reference value: 5.57 to 6.43 logCFU/ml). It is filed as functional, Macrophage. Conditions: time 6 day.
Data set [19] concerns Klebsiella pneumoniae. The data set can be described thus: Antibacterial activity against Klebsiella pneumoniae measured after 7 days by resazurin microtiter assay. It is filed as functional. Conditions: 168 h, time 7 day.
Data set [20] relates to Mycolicibacterium smegmatis. The data set can be described thus: Inhibition of DNA gyrase in Mycobacterium smegmatis assessed as elongation of bacterial cells at 2.5 ug/ml measured after 6 hrs by DAPI/FM 4-64 staining based confocal fluorescence microscopic analysis. Conditions: dose 2.5 µg/ml. A digest of the protocol: as §3
For data set [21], the system named is Vero. The experiment in a line: Cytotoxicity against African green monkey Vero cells assessed as reduction in cell viability measured after 24 to 48 hrs by Celltiter-glo assay. The data set is classed as cell-based, Chlorocebus sabaeus. Conditions: chlorocebus sabaeus, vero; time 24-48 hrs. A digest of the protocol: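 Vero cells are grown in DMEM with 10% FBS and seeded at 25000 cells/well. Compound is added at 1% final DMSO, with 24 and 48 h incubation. ATP is read by CellTiter-Glo luminescence. IC50 is the concentration giving a 50% drop in ATP signal versus the DMSO control.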

Data set [22] has as its system Mycobacterium tuberculosis. The experiment in a line: Antitubercular activity against Mycobacterium tuberculosis H37Rv infected in human macrophages assessed as intracellular bacterial load at 4 times MIC measured after 6 days (reference value: 5.57 to 6.43 logCFU/ml). The data set is classed as functional, Macrophage. Conditions: time 6 day.
Data set [23] concerns Escherichia coli ATCC 25922. The data set can be described thus: Inhibition of DNA gyrase in Escherichia coli ATCC 25922 assessed as appearance of filamentous bacterial cells at 2.5 ug/ml measured after 1.5 hrs by DAPI/FM 4-64 staining based confocal fluorescence microscopic analysis. Conditions: dose 2.5 µg/ml. A digest of the protocol:
as §2

Data set [24] relates to Mycobacterium tuberculosis. The experiment in a line: Antitubercular activity against Mycobacterium tuberculosis H37Rv infected in human macrophages assessed as intracellular bacterial load at MIC measured after 6 days (reference value: 5.57 to 6.43 logCFU/ml). It is filed as functional, Macrophage. Conditions: time 6 day.
Data set [25] is described as follows: Solubility of compound in water. The data set is classed as physicochemical. Particulars: buffer.
In data set [26] the test system is Macrophage. The experiment in a line: Cytotoxicity against human macrophages assessed as reduction in cell viability measured after 6 days by Celltiter-glo assay. Conditions: human, macrophage, 144 h; time 6 day. The data set is classed as cell-based. The procedure, abridged:
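Infected human macrophages, with or without drug, are incubated 6 days. Viability is checked by visual inspection and by CellTiter-Glo ATP luminescence.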
For orientation: ATP-based viability assays read luminescence as a measure of living cells.

What is called MIC90 is the lowest concentration that inhibits either 90% of growth or 90% of the strains tested, depending on the study. For `CC1COc2c(N3CCN(C)CC3)c(F)cc3c(=O)c(C(=O)O)cn1c23` (stereo unspecified) [OFLOXACIN], the MIC90 in data set [1] stood at 3.46 µM (≈ 1.25 µg/mL); in [2], 27.6 µM (≈ 9.97 µg/mL); in data set [3] it was 0.22 µM (≈ 0.0795 µg/mL); in [5], 6.92 µM (≈ 2.5 µg/mL); in data set [6] it was 3.46 µM (≈ 1.25 µg/mL); in data set [7] it was 6.92 µM (≈ 2.5 µg/mL). In addition, the MIC90 in [8] was 1.73 µM (≈ 0.625 µg/mL); in data set [9], 1.73 µM (≈ 0.625 µg/mL); in [10], 6.92 µM (≈ 2.5 µg/mL); in [12] it was 1.73 µM (≈ 0.625 µg/mL). Also, the inhibition entry in [4], in data set [11] and in [13] was “Active” throughout.
As for `Cn1cc(C(=O)O)c(=O)c2cc([N+](=O)[O-])c3cccnc3c21`, the inhibition result in data set [14], in data set [15], in data set [16], in data set [20] and in data set [23] was “Active” each time. Moreover, the MIC90 in data set [1] is 11.2 µM (≈ 3.35 µg/mL); in data set [2] it was 2.64 µM (≈ 0.79 µg/mL); in data set [3], 44.7 µM (≈ 13.4 µg/mL); in [5] it was > 275 µM; in data set [6], 11.2 µM (≈ 3.35 µg/mL); in data set [7], > 100 µM. For the same compound, the MIC90 in data set [8] is 22.4 µM (≈ 6.69 µg/mL); in data set [9], 2.64 µM (≈ 0.79 µg/mL); in data set [10], 0.7 µM (≈ 0.209 µg/mL); in data set [19] it was > 275 µM; in [12] it was > 100 µM. The Activity in [17] was 2.77 log10CFU/ml; in data set [18], 3.78 log10CFU/ml; in data set [21], “Non-Toxic”; in data set [22] it was 3.01 log10CFU/ml; in data set [24], 3.65 log10CFU/ml; in [26], “Non-Toxic”. Moreover, the solubility result in data set [25] is reported as “Insoluble”.
